# Measured values reported in ChEMBL document CHEMBL5029186, “Searching for New Microbiome-Targeted Therapeutics through a Drug Repurposing Approach” (J Med Chem, 2021).
# Assays:
# [1] = Drug metabolism in mini gut model assessed as metabolite formation by LC-MS/MS analysis; assay type: ADME, tissue-based
# In short: (§1)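 Anaerobic mini gut model: stool homogenized in pre-reduced mGAM (10 mL/g), settled 5 min, 50 μL slurry into 450 μL mGAM; compound 20 μM in DMSO (final DMSO 0.22%); 37 °C, 5% H₂/10% CO₂/85% N₂, up to 24 h; donor 1; triplicate. Supernatant acetonitrile-precipitated (1:3), LC–MS at 45 °C, 0.45 mL/min; metabolites analysed versus feces-free reference incubation in mGAM.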
# [2] = Stability of compound in mini gut model at 24 hrs by LC-MS analysis; assay type: ADME, tissue-based
# In short: (§2)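 Compound 20 μM (DMSO vehicle, final 0.22%) incubated anaerobically at 37 °C in mGAM inoculated with donor 1 fecal slurry (1:10 slurry, 50 μL into 450 μL) and in bacteria-free mGAM as reference, up to 24 h, triplicate. Samples mixed with 3 volumes cold acetonitrile, centrifuged 21,100g 15 min 4 °C; supernatant analysed by LC–MS (45 °C, 0.45 mL/min) for remaining parent drug.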
# [3] = Drug metabolism in human gut microbes assessed as metabolite formation by LC-MS/MS analysis; assay type: ADME; in short: as §1
# [4] = Stability of compound in mini gut model assessed as half life by LC-MS analysis; assay type: ADME, tissue-based; in short: as §2
# [5] = Stability in human gut microbes assessed as half life by LC-MS analysis; assay type: ADME; in short: as §2
Structure (SMILES),Drug metabolism [1],Stability [2],Drug metabolism [3],half-life [4],half-life [5]
Cl.Oc1noc2c1CCNC2,Metabolite_Notdetected,Unstable,Metabolite_Notdetected,–,–
CCCCNc1ccc(C(=O)OCCOCCOCCOCCOCCOCCOCCOCCOCCOC)cc1 [BENZONATATE],Metabolite_Notdetected,–,Metabolite_Notdetected,> 48 h,> 48 h
O=C([O-])[C@H]1/C(=C/CO)O[C@@H]2CC(=O)N21.[K+] [CLAVULANATE POTASSIUM],Metabolite_Notdetected,Unstable,Metabolite_Notdetected,–,–
CCN(CC)C(=O)/C(C#N)=C/c1cc(O)c(O)c([N+](=O)[O-])c1 [ENTACAPONE],Metabolite_Notdetected,–,Metabolite_Detected,–,–
NS(=O)(=O)c1cc2c(cc1Cl)NCNS2(=O)=O [HYDROCHLOROTHIAZIDE],Metabolite_Notdetected,–,Metabolite_Notdetected,> 48 h,> 48 h
COC1=C(OC)C(=O)C(CCCCCCCCCCO)=C(C)C1=O [IDEBENONE],Metabolite_Notdetected,–,Metabolite_Detected,–,–
N[C@@H](Cc1ccc(O)c(O)c1)C(=O)O [LEVODOPA],Metabolite_Notdetected,–,Metabolite_Detected,30 h,30 h
O=S(=O)([O-])CCS.[Na+] [MESNA],Metabolite_Detected,Unstable,Metabolite_Detected,–,–
C1N2CN3CN1CN(C2)C3 [METHENAMINE],Metabolite_Notdetected,–,Metabolite_Detected,10 h,10 h
CCCc1nc(C(C)(C)O)c(C(=O)OCc2oc(=O)oc2C)n1Cc1ccc(-c2ccccc2-c2nnn[nH]2)cc1 [OLMESARTAN MEDOXOMIL],Metabolite_Detected,Unstable,Metabolite_Detected,–,–
